{
  "source": "ChEMBL document CHEMBL1121813",
  "about": "“Dihydrochalcone sweeteners. A study of the atypical temporal phenomena” (1981)",
  "type_in_all_cases": "functional",
  "key": {"Homo sapiens [1]": {"organism": "Homo sapiens", "assay": "Number of taste judgments per compound"}, "Homo sapiens [2]": {"organism": "Homo sapiens", "assay": "Experimentally determined perceived intensity of compound at a concentration of 690 ppm (mean value)", "how_it_was_run": "(§1)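 Trained human sensory panel of judges tasted aqueous solutions of the compound. Samples had to be ≥95 weight % pure (HPLC, proton titration, Karl Fischer), non-mutagenic in five Salmonella typhimurium strains with and without microsomal activation, and non-toxic in a single-oral-dose mouse test. Perceived intensity (Ip) was read from time–intensity curves at 4- or 6-s intervals and averaged. Outliers at the 95% level were rejected by t-value. Values reported as mean (2Sm).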"}, "Homo sapiens [3]": {"organism": "Homo sapiens", "assay": "Intensity calculated on a weight basis relative to an 85500 ppm sucrose solution at a concentration of 244 ppm (mean value)", "how_it_was_run": "(§2)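 Trained human panel tasted aqueous solutions of purity-checked (≥95 weight percent) compounds cleared for mutagenicity and mouse oral toxicity. Weight-basis intensity I_w = perceived intensity × (85500 ppm sucrose / compound concentration in ppm). The mean is reported with 2S_m limits; data deviating excessively at 95% confidence were rejected by the t-value method.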"}, "Homo sapiens [4]": {"organism": "Homo sapiens", "assay": "Sour character at a concentration of 244 ppm (mean value)"}, "Homo sapiens [5]": {"organism": "Homo sapiens", "assay": "Salty character at a concentration of 244 ppm (mean value)"}, "Homo sapiens [6]": {"organism": "Homo sapiens", "assay": "Percentage of judgments reporting an aftertaste at a concentration of 244 ppm and character thereof; Bitter", "how_it_was_run": "(§3)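 Trained judges tasted aqueous solutions of the compounds, which had to be ≥95 weight percent pure and to have passed mutagenicity and single oral dose toxicity screening. The value is the percentage of panel judgments reporting an aftertaste. Where given, its character is recorded as sweet, bitter or bitter-sweet.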"}, "Homo sapiens [7]": {"organism": "Homo sapiens", "assay": "Intensity calculated on a molar basis relative to a 0.25 M sucrose solution at a concentration of 244 ppm (mean value)", "how_it_was_run": "(§4)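 Trained human judges tasted aqueous solutions of the test compound; compounds were first required to be ≥95 weight percent pure and free of mutagenicity (five Salmonella typhimurium strains, ± microsomal activation) and of single oral dose mouse toxicity. Molar intensity I_m = perceived intensity × (0.25 M sucrose / compound molar concentration). The mean is reported with 2S_m limits; outliers were rejected at 95% confidence by t-value.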"}, "Homo sapiens [8]": {"organism": "Homo sapiens", "assay": "Other taste character at a concentration of 244 ppm (mean value)", "how_it_was_run": "(§5)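 Trained human sensory panel (Swartz method) tasted dilute aqueous solutions of the compounds, which had to be ≥95 weight percent pure and free of mutagenicity and toxicity. Taste character is reported as the mean value with 2S_m limits. Data deviating excessively at the 95% confidence level were rejected by the t-value method.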"}, "Homo sapiens [9]": {"organism": "Homo sapiens", "assay": "Bitter character at a concentration of 244 ppm (mean value)", "how_it_was_run": "(§6)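 Trained human panel tasted aqueous solutions. Each judge reported whether there was an aftertaste and its character (sweet, bitter or bitter-sweet). The value is the percentage of judgments reporting a bitter aftertaste.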"}, "Homo sapiens [10]": {"organism": "Homo sapiens", "assay": "Sweet character at a concentration of 244 ppm (mean value)"}, "Homo sapiens [11]": {"organism": "Homo sapiens", "assay": "Sweet / Bitter character at a concentration of 244 ppm (mean value)"}, "Homo sapiens [12]": {"organism": "Homo sapiens", "assay": "Experimentally determined perceived intensity of compound at a concentration of 244 ppm (mean value)", "how_it_was_run": "as §1"}, "Homo sapiens [13]": {"organism": "Homo sapiens", "assay": "Salty character at a concentration of 260 ppm (mean value)"}, "Homo sapiens [14]": {"organism": "Homo sapiens", "assay": "Sweet character at a concentration of 260 ppm (mean value)"}, "Homo sapiens [15]": {"organism": "Homo sapiens", "assay": "Experimentally determined perceived intensity of compound at a concentration of 260 ppm (mean value)", "how_it_was_run": "as §1"}, "Homo sapiens [16]": {"organism": "Homo sapiens", "assay": "Intensity calculated on a weight basis relative to an 85500 ppm sucrose solution at a concentration of 260 ppm (mean value)", "how_it_was_run": "as §2"}, "Homo sapiens [17]": {"organism": "Homo sapiens", "assay": "Percentage of judgments reporting an aftertaste at a concentration of 260 ppm and character thereof", "how_it_was_run": "as §3"}, "Homo sapiens [18]": {"organism": "Homo sapiens", "assay": "Bitter character at a concentration of 260 ppm (mean value)", "how_it_was_run": "as §6"}, "Homo sapiens [19]": {"organism": "Homo sapiens", "assay": "Other taste character at a concentration of 260 ppm (mean value)", "how_it_was_run": "as §5"}, "Homo sapiens [20]": {"organism": "Homo sapiens", "assay": "Intensity calculated on a molar basis relative to a 0.25 M sucrose solution at a concentration of 260 ppm (mean value)", "how_it_was_run": "as §4"}, "Homo sapiens [21]": {"organism": "Homo sapiens", "assay": "Sour character at a concentration of 260 ppm (mean value)"}, "Homo sapiens [22]": {"organism": "Homo sapiens", "assay": "Sweet / Bitter character at a concentration of 260 ppm (mean value); 94/6"}, "Homo sapiens [23]": {"organism": "Homo sapiens", "assay": "Sweet character at a concentration of 251 ppm (mean value)", "how_it_was_run": "as §5"}, "Homo sapiens [24]": {"organism": "Homo sapiens", "assay": "Intensity calculated on a molar basis relative to a 0.25 M sucrose solution at a concentration of 251 ppm (mean value)", "how_it_was_run": "as §4"}, "Homo sapiens [25]": {"organism": "Homo sapiens", "assay": "Sour character at a concentration of 251 ppm (mean value)", "how_it_was_run": "as §5"}, "Homo sapiens [26]": {"organism": "Homo sapiens", "assay": "Bitter character at a concentration of 251 ppm (mean value)", "how_it_was_run": "as §6"}, "Homo sapiens [27]": {"organism": "Homo sapiens", "assay": "Sweet / Bitter character at a concentration of 251 ppm (mean value); 51/49"}, "Homo sapiens [28]": {"organism": "Homo sapiens", "assay": "Percentage of judgments reporting an aftertaste at a concentration of 251 ppm and character thereof", "how_it_was_run": "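Trained human sensory panel; compounds tasted in aqueous solution. Before panel work, compounds had to be ≥95 weight percent pure (HPLC, proton titration, Karl Fischer) and free of mutagenicity (five Salmonella typhimurium strains, ± microsomal activation) and single oral dose mouse toxicity. Value is the percentage of judgments reporting an aftertaste, with its character recorded as sweet, bitter or bitter-sweet.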"}, "Homo sapiens [29]": {"organism": "Homo sapiens", "assay": "Other taste character at a concentration of 251 ppm (mean value)", "how_it_was_run": "as §5"}, "Homo sapiens [30]": {"organism": "Homo sapiens", "assay": "Intensity calculated on a weight basis relative to an 85500 ppm sucrose solution at a concentration of 251 ppm (mean value)", "how_it_was_run": "as §2"}, "Homo sapiens [31]": {"organism": "Homo sapiens", "assay": "Experimentally determined perceived intensity of compound at a concentration of 251 ppm (mean value)", "how_it_was_run": "as §1"}, "Homo sapiens [32]": {"organism": "Homo sapiens", "assay": "Salty character at a concentration of 251 ppm (mean value)", "how_it_was_run": "as §5"}, "Homo sapiens [33]": {"organism": "Homo sapiens", "assay": "Intensity calculated on a molar basis relative to a 0.25 M sucrose solution at a concentration of 240 ppm (mean value)", "how_it_was_run": "as §4"}, "Homo sapiens [34]": {"organism": "Homo sapiens", "assay": "Bitter character at a concentration of 240 ppm (mean value)", "how_it_was_run": "as §6"}, "Homo sapiens [35]": {"organism": "Homo sapiens", "assay": "Other taste character at a concentration of 240 ppm (mean value)", "how_it_was_run": "as §5"}, "Homo sapiens [36]": {"organism": "Homo sapiens", "assay": "Percentage of judgments reporting an aftertaste at a concentration of 240 ppm and character thereof", "how_it_was_run": "as §3"}, "Homo sapiens [37]": {"organism": "Homo sapiens", "assay": "Intensity calculated on a weight basis relative to an 85500 ppm sucrose solution at a concentration of 240 ppm (mean value)", "how_it_was_run": "as §2"}, "Homo sapiens [38]": {"organism": "Homo sapiens", "assay": "Sweet character at a concentration of 240 ppm (mean value)", "how_it_was_run": "as §5"}, "Homo sapiens [39]": {"organism": "Homo sapiens", "assay": "Salty character at a concentration of 240 ppm (mean value)", "how_it_was_run": "as §5"}, "Homo sapiens [40]": {"organism": "Homo sapiens", "assay": "Sour character at a concentration of 240 ppm (mean value)", "how_it_was_run": "as §5"}, "Homo sapiens [41]": {"organism": "Homo sapiens", "assay": "Experimentally determined perceived intensity of compound at a concentration of 240 ppm (mean value)", "how_it_was_run": "as §1"}, "Homo sapiens [42]": {"organism": "Homo sapiens", "assay": "Sweet / Bitter character at a concentration of 240 ppm (mean value); 0/100"}},
  "data": [
    {"smiles": "COc1ccc(/C=C/C(=O)c2c(O)cc(OCC(=O)[O-])cc2O)cc1O.[Na+]", "values": [
      {"measurement": "Judgments", "setting": "Homo sapiens [1]", "value": 1},
      {"measurement": "IP", "setting": "Homo sapiens [2]", "value": 0}
    ]},
    {"smiles": "COc1ccc(CCC(=O)O)cc1O", "values": [
      {"measurement": "IW", "setting": "Homo sapiens [3]", "value": 210},
      {"measurement": "Taste character", "setting": "Homo sapiens [4]", "value": 69},
      {"measurement": "Taste character", "setting": "Homo sapiens [5]", "value": 0},
      {"measurement": "Judgments", "setting": "Homo sapiens [6]", "value": 50},
      {"measurement": "IM", "setting": "Homo sapiens [7]", "value": 120},
      {"measurement": "Taste character", "setting": "Homo sapiens [8]", "value": 3},
      {"measurement": "Taste character", "setting": "Homo sapiens [9]", "value": 28},
      {"measurement": "Taste character", "setting": "Homo sapiens [10]", "value": 0},
      {"measurement": "Taste character", "setting": "Homo sapiens [11]", "value": 0},
      {"measurement": "Judgments", "setting": "Homo sapiens [1]", "value": 8},
      {"measurement": "IP", "setting": "Homo sapiens [12]", "value": 0.6}
    ]},
    {"smiles": "COc1ccc(CCC(=O)c2c(O)cc(OCC(=O)[O-])cc2O)cc1O.[Na+]", "values": [
      {"measurement": "Taste character", "setting": "Homo sapiens [13]", "value": 0},
      {"measurement": "Taste character", "setting": "Homo sapiens [14]", "value": 76},
      {"measurement": "IP", "setting": "Homo sapiens [15]", "value": 0.9},
      {"measurement": "IW", "setting": "Homo sapiens [16]", "value": 300},
      {"measurement": "Judgments", "setting": "Homo sapiens [17]", "value": 100},
      {"measurement": "Taste character", "setting": "Homo sapiens [18]", "value": 5},
      {"measurement": "Taste character", "setting": "Homo sapiens [19]", "value": 19},
      {"measurement": "IM", "setting": "Homo sapiens [20]", "value": 330},
      {"measurement": "Taste character", "setting": "Homo sapiens [21]", "value": 0},
      {"measurement": "Judgments", "setting": "Homo sapiens [1]", "value": 12},
      {"measurement": "Taste character", "setting": "Homo sapiens [22]", "value": 94}
    ]},
    {"smiles": "CCCOc1ccc(CCC(=O)c2c(O)cc(OCC(=O)[O-])cc2O)cc1O.[Na+]", "values": [
      {"measurement": "Taste character", "setting": "Homo sapiens [23]", "value": 39},
      {"measurement": "IM", "setting": "Homo sapiens [24]", "value": 300},
      {"measurement": "Taste character", "setting": "Homo sapiens [25]", "value": 0},
      {"measurement": "Taste character", "setting": "Homo sapiens [26]", "value": 38},
      {"measurement": "Taste character", "setting": "Homo sapiens [27]", "value": 51},
      {"measurement": "Judgments", "setting": "Homo sapiens [28]", "value": 100},
      {"measurement": "Taste character", "setting": "Homo sapiens [29]", "value": 23},
      {"measurement": "Judgments", "setting": "Homo sapiens [1]", "value": 12},
      {"measurement": "IW", "setting": "Homo sapiens [30]", "value": 240},
      {"measurement": "IP", "setting": "Homo sapiens [31]", "value": 0.72},
      {"measurement": "Taste character", "setting": "Homo sapiens [32]", "value": 0}
    ]},
    {"smiles": "COc1ccc(CCCc2c(O)cc(OCC(=O)[O-])cc2O)cc1O.[Na+]", "values": [
      {"measurement": "IM", "setting": "Homo sapiens [33]", "value": 4},
      {"measurement": "Taste character", "setting": "Homo sapiens [34]", "value": 100},
      {"measurement": "Taste character", "setting": "Homo sapiens [35]", "value": 0},
      {"measurement": "Judgments", "setting": "Homo sapiens [36]", "value": 0},
      {"measurement": "IW", "setting": "Homo sapiens [37]", "value": 4},
      {"measurement": "Taste character", "setting": "Homo sapiens [38]", "value": 0},
      {"measurement": "Taste character", "setting": "Homo sapiens [39]", "value": 0},
      {"measurement": "Taste character", "setting": "Homo sapiens [40]", "value": 0},
      {"measurement": "Judgments", "setting": "Homo sapiens [1]", "value": 12},
      {"measurement": "IP", "setting": "Homo sapiens [41]", "value": 0.01},
      {"measurement": "Taste character", "setting": "Homo sapiens [42]", "value": 0}
    ]}
  ]
}
